ChEMBL document CHEMBL1134518, “5-(Tryptophyl)amino-1,3-dioxoperhydropyrido[1,2-c]pyrimidine-based potent and selective CCK(1)receptor antagonists: structure-activity relationship studies on the substituent at N2-position” (J Med Chem, 2001)

Experiments:
[1] = biological target: T1, Cholecystokinin receptor type A (Rattus norvegicus, UniProt P30551); assay: Inhibition of [3H]pCCK-8 specific binding to cholecystokinin type A receptor in rat pancreas
T1 sequence (P30551 whole entry): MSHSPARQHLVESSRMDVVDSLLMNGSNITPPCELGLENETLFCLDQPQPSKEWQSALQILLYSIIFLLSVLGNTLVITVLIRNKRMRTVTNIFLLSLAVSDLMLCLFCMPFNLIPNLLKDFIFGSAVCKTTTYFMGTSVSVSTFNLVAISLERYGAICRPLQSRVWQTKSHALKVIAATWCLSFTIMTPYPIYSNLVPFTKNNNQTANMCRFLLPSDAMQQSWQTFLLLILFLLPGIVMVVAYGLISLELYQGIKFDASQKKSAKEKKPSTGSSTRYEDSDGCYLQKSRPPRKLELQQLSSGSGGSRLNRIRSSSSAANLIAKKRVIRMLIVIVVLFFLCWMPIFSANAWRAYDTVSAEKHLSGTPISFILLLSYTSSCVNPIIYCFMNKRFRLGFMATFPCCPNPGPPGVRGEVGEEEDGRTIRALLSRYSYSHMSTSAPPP
Summary of the method: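 Rat pancreas homogenized in Pipes-HCl pH 6.5 with 30 mM MgCl2, centrifuged twice at 50 000g, 10 min, 4 °C. Membranes (0.2 mg protein/tube) incubated with 0.5 nM [3H]pCCK-8, 30 mM MgCl2, bacitracin and SBTI (0.2 mg/mL each), 120 min, 25 °C. Seven test concentrations in triplicate, at least three experiments.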

[2] = biological target: T2, Gastrin/cholecystokinin type B receptor (Rattus norvegicus, UniProt P30553); assay: Inhibition of [3H]pCCK-8 specific binding cholecystokinin type B receptor in rat cerebral cortex membranes; assay type: cell membranes, Membrane
T2 sequence (P30553 whole entry): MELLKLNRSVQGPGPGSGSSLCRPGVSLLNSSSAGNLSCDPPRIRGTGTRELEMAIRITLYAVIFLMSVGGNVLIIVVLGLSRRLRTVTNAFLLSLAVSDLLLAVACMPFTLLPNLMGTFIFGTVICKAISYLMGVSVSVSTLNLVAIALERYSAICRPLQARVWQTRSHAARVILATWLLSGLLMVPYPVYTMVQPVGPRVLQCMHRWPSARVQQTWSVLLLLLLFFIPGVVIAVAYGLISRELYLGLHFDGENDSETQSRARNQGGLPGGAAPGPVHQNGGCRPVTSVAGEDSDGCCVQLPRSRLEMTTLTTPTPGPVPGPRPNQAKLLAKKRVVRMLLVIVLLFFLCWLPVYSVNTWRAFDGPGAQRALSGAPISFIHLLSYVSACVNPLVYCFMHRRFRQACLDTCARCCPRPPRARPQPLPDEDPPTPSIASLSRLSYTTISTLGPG
Summary of the method: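 Rat brain cortex homogenized in 50 mM Tris-HCl pH 7.4 with 5 mM MgCl2, centrifuged twice at 100 000g, 35 min, 4 °C. Membranes (0.45 mg protein/tube) incubated with 1 nM [3H]pCCK-8 plus bacitracin 0.2 mg/mL, 60 min, 25 °C. Seven test concentrations in triplicate, at least three experiments.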

Rattus norvegicus = species on record: Rattus norvegicus; assay: Inhibition of amylase release stimulated by CCK-8 (0.1 nM) in dispersed pancreatic acini; assay type: functional
Summary of the method: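 Pancreatic acini prepared by collagenase digestion (two 6 min incubations, 37 °C). Acini were suspended in theophylline/BSA-containing buffer and incubated 30 min, 37 °C, under O2 with 0.1 nM CCK-8 and increasing compound concentrations. Released amylase was measured as a percentage of acinar content. IC50 came from linear regression of % inhibition. Three to six experiments in duplicate.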

Row | Compound | IC50 [1] | IC50 [2] | IC50 (Rattus norvegicus)
1 | CC(C)(C)OC(=O)N[C@H](Cc1c[nH]c2ccccc12)C(=O)N[C@H]1CCCN2C(=O)N(c3cccc4ccccc34)C(=O)C[C@H]12 | > 1000 nM | > 10000 nM | 
2 | CC(C)(C)OC(=O)N[C@@H](Cc1c[nH]c2ccccc12)C(=O)N[C@H]1CCCN2C(=O)N(c3ccncc3)C(=O)C[C@H]12 (relative stereo) | 386 nM | > 10000 nM | 
3 | CC(C)(C)OC(=O)N[C@@H](Cc1c[nH]c2ccccc12)C(=O)NC1CCCN2C(=O)N(c3cccc(O)c3)C(=O)CC12 (stereo not given in full) | > 1000 nM | > 10000 nM | 
4 | CN(C)c1ccc(N2C(=O)C[C@H]3[C@H](NC(=O)[C@H](Cc4c[nH]c5ccccc45)NC(=O)OC(C)(C)C)CCCN3C2=O)cc1 | 4.3 nM | > 10000 nM | 39.8 nM
5 | CC(C)(C)OC(=O)N[C@@H](Cc1c[nH]c2ccccc12)C(=O)N[C@H]1CCCN2C(=O)N(c3ccccc3)C(=O)C[C@H]12 | 628 nM | > 10000 nM | > 1000 nM
6 | Cc1ccc(N2C(=O)C[C@@H]3[C@@H](NC(=O)[C@H](Cc4c[nH]c5ccccc45)NC(=O)OC(C)(C)C)CCCN3C2=O)cc1 | 200 nM | 2320 nM | 
7 | CC(C)(C)OC(=O)N[C@@H](Cc1c[nH]c2ccccc12)C(=O)N[C@@H]1CCCN2C(=O)N(Cc3ccccc3)C(=O)C[C@@H]12 [IQM-95333] |  | > 10000 nM | 
8 | CN(C)c1cccc(N2C(=O)C[C@H]3[C@H](NC(=O)[C@H](Cc4c[nH]c5ccccc45)NC(=O)OC(C)(C)C)CCCN3C2=O)c1 | 50.8 nM | > 10000 nM | 
9 | CC(C)(C)OC(=O)N[C@@H](Cc1c[nH]c2ccccc12)C(=O)N[C@H]1CCCN2C(=O)N(c3ccc([N+](=O)[O-])cc3)C(=O)C[C@H]12 | > 1000 nM | > 10000 nM | 
10 | COc1ccc(N2C(=O)CC3C(NC(=O)[C@H](Cc4c[nH]c5ccccc45)NC(=O)OC(C)(C)C)CCCN3C2=O)cc1 (stereo not given in full) | 15.9 nM | > 10000 nM | 38.1 nM
11 | Cc1ccc(N2C(=O)C[C@H]3[C@H](NC(=O)[C@H](Cc4c[nH]c5ccccc45)NC(=O)OC(C)(C)C)CCCN3C2=O)cc1 | 2.9 nM | > 10000 nM | 16.6 nM
12 | CCOC(=O)[C@H](Cc1ccccc1)N1C(=O)C[C@H]2[C@H](NC(=O)[C@H](Cc3c[nH]c4ccccc34)NC(=O)OC(C)(C)C)CCCN2C1=O | > 1000 nM | > 10000 nM | 
13 | CC(C)(C)OC(=O)N[C@@H](Cc1c[nH]c2ccccc12)C(=O)N[C@H]1CCCN2C(=O)N(Cc3ccccc3)C(=O)C[C@H]12 | 22.7 nM | 6150 nM | 
14 | COC(=O)C(Cc1ccccc1)N1C(=O)CC2C(NC(=O)[C@H](Cc3c[nH]c4ccccc34)NC(=O)OC(C)(C)C)CCCN2C1=O (stereo not given in full) | > 1000 nM | > 10000 nM | 
15 | CC(C)(C)OC(=O)N[C@@H](Cc1c[nH]c2ccccc12)C(=O)N[C@H]1CCCN2C(=O)N(C3CCCCC3)C(=O)C[C@H]12 | 165 nM | 7160 nM | 287 nM
16 | CC(=O)Oc1cccc(N2C(=O)C[C@H]3[C@H](NC(=O)[C@H](Cc4c[nH]c5ccccc45)NC(=O)OC(C)(C)C)CCCN3C2=O)c1 | 70.3 nM | > 10000 nM | 
17 | C[C@@H](c1ccccc1)N1C(=O)C[C@H]2[C@H](NC(=O)[C@H](Cc3c[nH]c4ccccc34)NC(=O)OC(C)(C)C)CCCN2C1=O | 6.89 nM | > 10000 nM | 112 nM
18 | CN(C)c1ccc(N2C(=O)C[C@@H]3[C@@H](NC(=O)[C@H](Cc4c[nH]c5ccccc45)NC(=O)OC(C)(C)C)CCCN3C2=O)cc1 | > 1000 nM | 2320 nM | 
19 | CC(C)(C)OC(=O)N[C@@H](Cc1c[nH]c2ccccc12)C(=O)NC1CCCN2C(=O)N(c3cccc(C(=O)O)c3)C(=O)CC12 (stereo not given in full) | > 1000 nM | > 10000 nM | 
20 | CC(C)(C)OC(=O)N[C@@H](Cc1c[nH]c2ccccc12)C(=O)N[C@H]1CCCN2C(=O)N(c3cccc4ccccc34)C(=O)C[C@H]12 | > 1000 nM | > 10000 nM | 
